A selection: hits, their analogues and other compounds. The true share with any hit is near 9.4%.
CSC inhib: cancer stem cell inhibition. cancer stem cell-like cells viability, luminescence. inhibition, % at 7.5 µM. actives 1.1% (n = 300,000). AID 2717; in the data active = inhibition above about 75%; tested in HMLE shEcad cells
Lmaj promast: Leishmania major promastigote growth inhibition. Leishmania major promastigotes, resazurin fluorescence viability. inhibition, % at 10 µM. actives 9% (n = 200,000). AID 1063; in the data active = inhibition above about 50%;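 note: promastigotes grown with compound for 44 hours at 28 °C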
Mdm2-MdmX inh: disrupts the human Mdm2-MdmX interaction | O15151+Q00987 | SaOS-2 split-luciferase Mdm2/MdmX complementation, luminescence | inhibition, % at 8 µM | actives 3% (n = 330,000);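 active = inhibition of at least 50% at 8 µM in the primary screen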
Target sequence (O15151 whole entry, looked up): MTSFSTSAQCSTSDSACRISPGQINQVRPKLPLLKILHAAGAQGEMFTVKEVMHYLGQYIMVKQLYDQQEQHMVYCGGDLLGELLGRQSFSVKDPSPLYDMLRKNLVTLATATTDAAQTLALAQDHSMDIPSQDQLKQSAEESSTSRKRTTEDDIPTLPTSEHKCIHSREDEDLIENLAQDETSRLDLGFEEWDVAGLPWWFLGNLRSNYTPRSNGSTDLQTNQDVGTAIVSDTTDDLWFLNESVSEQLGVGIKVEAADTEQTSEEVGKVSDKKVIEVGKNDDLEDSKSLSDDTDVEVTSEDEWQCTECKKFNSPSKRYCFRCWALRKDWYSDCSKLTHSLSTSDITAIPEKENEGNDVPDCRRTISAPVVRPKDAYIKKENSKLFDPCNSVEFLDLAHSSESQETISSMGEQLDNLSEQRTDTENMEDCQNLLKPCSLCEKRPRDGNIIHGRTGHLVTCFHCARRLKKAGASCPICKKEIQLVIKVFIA
Target sequence (Q00987 whole entry, looked up): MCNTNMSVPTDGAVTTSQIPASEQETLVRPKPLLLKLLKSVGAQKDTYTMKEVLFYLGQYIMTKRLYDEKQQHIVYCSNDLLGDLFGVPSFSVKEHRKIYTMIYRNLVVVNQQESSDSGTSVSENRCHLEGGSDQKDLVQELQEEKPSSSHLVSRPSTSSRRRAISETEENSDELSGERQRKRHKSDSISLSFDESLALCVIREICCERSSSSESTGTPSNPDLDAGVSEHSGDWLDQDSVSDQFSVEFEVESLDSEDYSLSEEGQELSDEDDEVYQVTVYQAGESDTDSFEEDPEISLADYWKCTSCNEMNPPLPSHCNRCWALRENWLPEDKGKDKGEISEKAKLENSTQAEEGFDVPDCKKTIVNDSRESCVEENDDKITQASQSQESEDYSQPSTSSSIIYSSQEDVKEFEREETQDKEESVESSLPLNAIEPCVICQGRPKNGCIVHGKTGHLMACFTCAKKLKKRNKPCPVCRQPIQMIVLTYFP
Beta apoptosis: blocks beta cell apoptosis | protection from apoptosis, % (test concentration not listed) | actives 0.8% (n = 300,000) | INS-1E cytokine-induced death, ATP luminescence, 48 h; percent of positive-control rescue, neutral wells zero;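 active = Every replicate reaches about 75%, or at least half do and their mean reaches it too, limit read from the data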;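 note: 0% = cytokine-treated negative control wells and 100% = positive control rescue; higher means more ATP so stronger rescue from cytokine killing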
T cruzi repl: blocks replication of Trypanosoma cruzi. T. cruzi beta-gal in NIH3T3, luminescence, 90 h. inhibition, % (no concentration beside the values). actives 1.4% (n = 300,000). AID 1885;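 active = mean inhibition across valid replicates above about 55%, limit read from the data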;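 note: signal also drops with host cell toxicity which is not excluded here; 0% = plate median of DMSO wells and 100% = zero luminescence signal; higher percent means less beta-gal luminescence so fewer parasites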
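System – NIH/3T3 host cells with β-galactosidase reporter T. cruzi · Doses – single 50 nL compound addition per well in DMSO · Reagent – 5000 T. cruzi trypomastigotes/well · Medium – Low-serum DMEM with 2% FBS · Timing – ≥90 h infection period, 3 h prior cell attachment · Evaluation – parasite load inhibition, % · Technique – GalScreen luminescence, 60 min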
SKKanGAS inh: blocks kanamycin growth of S. pyogenes SKKanGAS strain; actives 1.3% (n = 300,000); BacTiter-Glo, 6 h; inhibition, % at 7.5 µM;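 active = mean replicate score, as percent of positive control median, at least 50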;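 note: strain carries kanamycin resistance gene driven by streptokinase promoter and grows in 40 µg/ml kanamycin; loss of luminescence reflects streptokinase promoter inhibition or plain growth inhibition; 0% = median of DMSO wells and 100% = positive control at its reference dose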
The depositor's hits bear a star; ? = inconclusive; · = no result shown.

SMILES	CSC inhib	Lmaj promast	Mdm2-MdmX inh	Beta apoptosis	T cruzi repl	SKKanGAS inh
COc1ccccc1/C=C/C(=O)NCC(=O)N/N=C/c1ccccc1[N+](=O)[O-]	8	6	14	1	61*	-2
Cc1onc(-c2c(Cl)cccc2Cl)c1COC(=O)c1ccc(Cl)cc1[N+](=O)[O-]	-15	·	19	2	-6	-19
CC(OC(=O)c1cc2sccc2n1C)C(=O)NC(C)(C)C (stereo unspecified)	-12	0	1	-4	-3	-9
COc1ccc(Cl)cc1S(=O)(=O)N1CCN(c2ccc(F)cc2)CC1	-2	77*	25	-6	34	-9
COc1ccc(-n2cc(CNCCc3ncc(C)[nH]3)c(-c3ccccc3Cl)n2)cc1	12	100*	17	19	23	8
COc1ccc(-c2cccc(-c3cc(=O)oc4cc(OC)c(OC)c(OC)c34)c2)cc1	·	·	37	·	·	·
CCN1CCN(CC(O)COCc2ccccc2)CC1 (stereo unspecified)	-14	-3	-1	2	-3	-1
O=C(c1ccc(N2CCCC2)c([N+](=O)[O-])c1)N1CCN(S(=O)(=O)c2ccccc2)CC1	·	·	8	·	·	·
CC(C)(CO)NC(=O)Nc1ccc(Cl)c(Cl)c1	13	10	0	-1	5	-12
COc1ccc([C@@H]2[C@@H]3C(=O)N(C(C)(C)C)C(=O)[C@@H]3[C@]3(Cc4ccc(Cl)cc4)C(=O)N(c4ccc(OC)cc4)C(=O)N23)cc1	-5	·	40	-3	7	0
CC(COc1ccc(C(C)C)cc1)NC(=O)c1ccc(Br)o1 (stereo unspecified)	8	·	10	6	8	?
Cc1ccc(NC(=O)c2ccc([N+](=O)[O-])o2)cc1S(=O)(=O)N1CCOCC1	2	99*	18	94*	9	25
O=C(CN(c1ccc(F)cc1)S(=O)(=O)c1ccc2c(c1)OCCO2)NCc1ccncc1	-3	92*	-4	-4	-10	5
Cc1ccc(C2=NN(C(=S)Nc3ccccc3)C(c3ccco3)C2)cc1 (stereo unspecified)	-7	56*	-82	0	46	-8
O=C(Cc1ccc(Cl)cc1)c1c[nH]c(C(=O)NCc2cccnc2)c1	13	-10	6	107*	-8	-4
CCn1cc(/C=C(\NC(=O)c2ccccc2F)C(=O)NCCN2CCOCC2)c2ccccc21	7	·	20	-2	-7	2
O=C(OCC(=O)N1CCN(S(=O)(=O)c2ccc(Cl)cc2)CC1)C1CC1	·	·	8	·	·	·
O=S(=O)(N/N=C\C=C\c1ccccc1)c1ccccc1	-17	51*	1	-7	-16	-4
COc1cccc(CN2CCN(Cc3cc(OC)c(OC)cc3[N+](=O)[O-])CC2)c1	-14	60*	-6	-1	12	-2
CCOC(=O)c1c(NC(=O)COC(=O)c2ccncc2)sc(C)c1C	2	-8	7	3	-2	5
COc1cc(-c2ccc3c(=O)c4ccccc4sc3c2)cc(OC)c1OC	16	·	41	10	·	·
CCN(C(=O)CN1CCN(c2cccc(C(F)(F)F)c2)CC1)c1c(N)n(Cc2ccccc2)c(=O)[nH]c1=O	4	-4	12	4	4	-12
Cc1ccc(Sc2ccc(CO)cc2[N+](=O)[O-])cc1	43	-3	12	12	-4	-4
Fc1cccc(NC(=S)N2CCn3cccc3C2c2cccnc2)c1 (stereo unspecified)	7	92*	7	-2	63*	-2
COc1ccc(CCNC(=O)COc2ccc3c(C)cc(=O)oc3c2)cc1OC	0	·	25	·	-3	-1
SMILES	CSC inhib	Lmaj promast	Mdm2-MdmX inh	Beta apoptosis	T cruzi repl	SKKanGAS inh
CN(C)C(=O)CSc1nnc(-c2ccncc2)n1Cc1ccco1	-14	-6	-1	0	-11	4
CC1(C)CC(=O)C2=C(C1)N(Cc1ccccc1)C(=O)C2(O)C(F)(F)F (stereo unspecified)	-3	66*	21	-23	17	-3
CC1CCN(S(=O)(=O)c2ccc(NC(=O)C3CCN(C(=O)c4ccco4)CC3)cc2)CC1	2	·	14	1	4	5
COc1ccc(/C=C2\CCc3ccccc3C2=O)cc1CN1CCOCC1	-3	·	8	0	?	-2
O=C(/C=C\c1ccco1)Nc1nc(-c2ccc3ccccc3c2)cs1	30	3	34	-5	15	63*
Oc1ccccc1/C=N/Nc1ccnc(SCc2ccccc2)n1	-17	96*	·	-3	·	·
CC(C)NC(=O)C1CCN(C2CCN(Cc3ccc4cccc(F)c4n3)CC2)CC1	-3	73*	-4	-3	9	-6
COC(CNC(=O)c1ccc2c3c(onc13)-c1ccccc1C2=O)OC	84*	·	-84	58	0	18
CN1Cc2cccc3c2C(Cc2ccccc2S3)C1 (stereo unspecified)	-11	57*	23	-11	58*	-12
Cc1ccc(S(=O)(=O)/N=C(\N)Nc2nc(C)c3ccccc3n2)cc1	0	2	-36	0	19	8
Cc1c(NC(=O)CN2C(=O)NC(C)(c3ccc(Cl)cc3)C2=O)c(=O)n(-c2ccccc2)n1C (stereo unspecified)	-6	·	5	-4	-14	-2
O=C(Cc1ccc(Br)cc1)NCCc1ccc(Cl)cc1Cl	-13	-5	17	6	31	-4
CC(C)c1ccccc1NC(=O)CNCCc1ccc(C(F)(F)F)cc1	3	·	6	-19	19	4
CN(C)S(=O)(=O)c1ccc(NC(=O)CSc2nc3ccccc3n2-c2ccccc2)cc1	11	100*	2	14	10	10
CCOC(=O)C1=C(N)Oc2cc(O)ccc2C1c1ccc([N+](=O)[O-])cc1 (stereo unspecified)	-14	13	20	-4	57*	0
Cc1ccc(NC(=S)N/N=C2\CC(C)(C)Oc3ccc(O)cc32)cc1	46	-9	28	2	-8	-1
COc1cc2c(C#N)c(N3CCN(C)CC3)nc(N)c2c(N)n1	-4	100*	-13	0	4	6
CC1Cc2ccccc2N1C(=S)NC(=O)c1cccc(Br)c1 (stereo unspecified)	-10	-4	31	-5	-19	93*
CCC1COC(c2cccn2Cc2ccccc2Cl)=N1 (stereo unspecified)	0	-5	24	-5	-31	7
O=C(NCC(c1cccnc1)N1CCN(c2ccccc2)CC1)OCc1ccccc1 (stereo unspecified)	10	96*	17	3	54	-15
